In ChEMBL document CHEMBL1131131, “Structure-based design of beta-lactamase inhibitors. 2. Synthesis and evaluation of bridged sulfactams and oxamazins” (J Med Chem, 1998):
≈ marks a conversion by molar mass, not a printed value.

Legend:
Citrobacter freundii = experiment: Minimum inhibitory concentration against the strain Citrobacter freundii 1982 that produce the beta-lactamases; format: functional
In short: (§1)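 Agar dilution on Mueller-Hinton agar with twofold serial dilutions of the compound or combination. About 10⁴ organisms were spotted with a multipoint inoculator. Plates were incubated for 18 h at 35 °C. MIC was taken as the lowest concentration preventing visible growth.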

Escherichia coli = experiment: Minimum inhibitory concentration against the strains of Escherichia coli that produce the beta-lactamases; format: functional; in short: as §1
Pseudomonas aeruginosa = experiment: Minimum inhibitory concentration against the strains of Pseudomonas aeruginosa that produce the beta-lactamases; format: functional; in short: as §1
[1] = Kinetic parameter was determined

SMILES | MIC (Citrobacter freundii) | MIC (Escherichia coli) | MIC (Pseudomonas aeruginosa) | Koff [1] | Kon [1] | Ks [1]
CC(C)(C)OC(=O)N1CCC2C1C(=O)N2OCC(=O)OCc1ccccc1 (stereo not given) | > 16 µg/mL | > 16 µg/mL | > 16 µg/mL | – | – | –
CC(C)(C)OC(=O)N1CCC2C1C(=O)N2OS(=O)(=O)[O-].[Na+] (stereo not given) | 4 µg/mL | 4 µg/mL | 32 µg/mL | 0.12 s⁻¹ | 20 s⁻¹ | 600 µM
CC(C)(C)OC(=O)N1CC[C@@H]2[C@H]1C(=O)N2S(=O)(=O)O | – | 16 µg/mL (≈ 54.7 µM) | 8 µg/mL (≈ 27.4 µM) | < 8e-07 s⁻¹ | 12.5 s⁻¹ | 127 µM

Second part, led by results:

MIC (Citrobacter freundii) | MIC (Escherichia coli) | MIC (Pseudomonas aeruginosa) | SMILES | Koff [1] | Kon [1] | Ks [1]
1 µg/mL | 8 µg/mL | 128 µg/mL | NC(=O)c1ccc(NC(=O)N2CCC3C2C(=O)N3OS(=O)(=O)[O-])cc1.[Na+] (stereo not given) | – | – | –
0.25 µg/mL (≈ 0.706 µM) | 16 µg/mL (≈ 45.2 µM) | 4 µg/mL (≈ 11.3 µM) | NC(=O)c1ccc(NC(=O)N2CC[C@@H]3[C@H]2C(=O)N3S(=O)(=O)O)cc1 | – | – | –
